# Bioassay records as filed in PubChem.
# ERp5 block = inhibitors of human ERp5. Q15084. ERp5 insulin aggregation, absorbance 650 nm, 90 min. inhibition, % at 9.99 µM. 350,000 tested, 0.05% active. AID 651711;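 active means mean replicate inhibition above about 25%, with every replicate also reaching it, limit read from the data, passing the limit was not always enough; inconclusive means only one of those two criteria met; inactive means neither criterion met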
# INS-1E GSIS act = GLuc luminescence reporter in INS-1E cells, primary screen for activators of glucose-dependent secretion of insulin; AID 743287; INS-1E GLuc reporter insulin secretion, 2-3 h; 370,000 tested, 0.61% active; activation, % at 16.6 µM;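 active means lowest replicate activation of at least 40%, so every replicate reaches that level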;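 further: 0% = median of neutral control wells and 100% = median of IBMX positive control wells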
# HIV Env fusion = inhibitors of HIV Env-mediated cell fusion. 360,000 tested, 1.1% active. inhibition, % at 12.3 µM. HeLa-JRFL Env/CEM21 cell fusion, luciferase;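 active means mean replicate inhibition score of at least 50 and every replicate individually at or above 50; inconclusive means only one of the two criteria met; inactive means mean below 50 and not all replicates reaching 50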;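 further: 0% = plate neutral controls and 100% = maraviroc near 300 nM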
# FN deposit inh = fibronectin deposition inhibition. AH1F fibroblasts, Alexa488-fibronectin deposition fluorescence, overnight. inhibition, % at 12.6 µM. 350,000 tested, 0.086% active;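 active means mean inhibition across replicates of 30% or more, regardless of how many single replicates reach that level; inconclusive means mean under 30% yet at least half of replicates reach 30%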;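 further: positive control wells lacked labelled fibronectin entirely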
#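 Assay system: AH1F fibroblasts / Quantity: 10000 cells per well / Medium: DMEM plus 2% serum, read in PBS / Reagent: labelled fibronectin 24 nM / Dosing: single dose, pinned / Times: 1 h cell attachment, overnight exposure to compound and label / Signal: fluorescence, ex 485 nm, em 525 nm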
# PDI turbidity = PDI (human) enzyme inhibition; P07237; PDI insulin aggregation turbidity, A650, 90 min; inhibition, % at 10 µM; 350,000 tested, 0.052% active;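 active means mean inhibition across replicates of 30% or more, whatever share of single replicates reach that level; inconclusive means mean inhibition below 30% while every single replicate reaches 30%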
# Target sequence (P07237 whole entry, looked up): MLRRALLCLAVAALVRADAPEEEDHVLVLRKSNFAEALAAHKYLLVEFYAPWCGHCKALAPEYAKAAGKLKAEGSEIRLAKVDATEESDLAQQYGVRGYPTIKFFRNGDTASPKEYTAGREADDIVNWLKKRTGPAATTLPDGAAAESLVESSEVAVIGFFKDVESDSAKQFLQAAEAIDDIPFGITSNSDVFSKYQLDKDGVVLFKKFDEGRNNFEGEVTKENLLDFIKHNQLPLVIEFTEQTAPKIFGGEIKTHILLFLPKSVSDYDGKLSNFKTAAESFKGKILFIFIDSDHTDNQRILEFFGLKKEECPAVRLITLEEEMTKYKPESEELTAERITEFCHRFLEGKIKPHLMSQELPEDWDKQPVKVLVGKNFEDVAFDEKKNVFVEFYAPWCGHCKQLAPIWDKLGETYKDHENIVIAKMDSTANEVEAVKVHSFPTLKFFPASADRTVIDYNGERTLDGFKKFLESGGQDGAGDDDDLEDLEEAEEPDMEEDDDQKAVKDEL
# An asterisk follows results filed as active; ? = inconclusive; . = no result given; [ ] = dose if it differs, or a comment. Sampled rows, rich in hits. Any-hit rate of the full collection: about 1.4%.
SMILES,ERp5 block,INS-1E GSIS act,HIV Env fusion,FN deposit inh,PDI turbidity
O=C(Nc1ccc2c(c1)[C@H]1C[C@H](CC(=O)N3CCCCC3)O[C@H](CO)[C@H]1O2)C1CCOCC1,0.3,15.0,-16.7[16.7 µM],.,.
COc1ccc(CCNC(=O)CSc2n[nH]c(C)c2[N+](=O)[O-])cc1OC,-5.0,52.4*,-11.7,1.2,2.6
CCNC(=O)C[C@H]1CC[C@H]2[C@H](COc3ccc(NC(=O)Cc4cccs4)cc3C(=O)N2C)O1,-2.9,1.0,49.3[16.7 µM],-5.3,.
CCOC(=O)c1c(NC(=O)c2ccco2)sc2c1CCCCC2,.,17.9,.,.,-4.5
Cc1nc2c(-c3ccc(F)cc3)c(C)nn2c(C)c1CCC(=O)NC(C)CCc1ccco1 (stereo not given),0.2,21.1,65.2*,-7.4,13.8
COc1cc2c(cc1OC)C1=C(C#N)CCC(=NC(=O)c3ccco3)N1CC2,3.0,74.7*,43.9,2.7,2.1
CC(C)NC(=O)Nc1ccc2c(c1)C(=O)N([C@H](C)CO)C[C@H](C)[C@H](CN(C)Cc1ccc(C(=O)O)cc1)O2,2.2,4.2,-5.7[16.7 µM],.,.
C[C@H]1CN([C@@H](C)CO)C(=O)c2cc(NC(=O)CCC(F)(F)F)ccc2O[C@H]1CN(C)C(=O)NC1CCCCC1,-2.2,10.8,12.8[16.7 µM],.,.
Cc1cc(C)c2c(C)nn(C3CCCCC3)c2n1,.,71.0*,.,.,-10.4
CC1=C(C(=O)NC(C)C)C2(CCC(C)CC2)OC1=O (stereo not given),1.7,.,61.0*,2.3,.
C[C@H](CO)N1C[C@H](C)[C@H](CN(C)C(=O)Nc2cccc3ccccc23)OCCCC[C@H](C)Oc2ccc(NC(=O)c3ccccc3)cc2C1=O,-5.0,3.2,-27.4[16.7 µM],12.4,.
N#Cc1ccc(C(=O)N(Cc2ccco2)c2c(N)n(Cc3ccccc3)c(=O)[nH]c2=O)cc1,-7.3,-5.4,-5.1,-22.9,33.2*
Cc1cccc(N(CC(O)CON=C2c3ccccc3-c3ccccc32)S(C)(=O)=O)c1 (stereo not given),.,.,64.7*,-6.2,7.9
CO[C@H]1CN(C)C(=O)c2cc(NC(C)=O)ccc2OC[C@H](C)N(C(=O)C2CC2)C[C@@H]1C,0.6,2.9,-26.7[16.7 µM],-11.8,.
O=C(C[C@H]1C[C@H]2c3cc(NC(=O)NC4CCCC4)ccc3O[C@H]2[C@H](CO)O1)NCc1ccc(Oc2ccccc2)cc1,3.2,-1.8,9.6[16.7 µM],-1.2,.
C[C@@H]1CN([C@H](C)CO)C(=O)Cc2cc(NS(C)(=O)=O)ccc2O[C@H]1CN(C)Cc1ccc(C(=O)O)cc1,-3.6,26.8,-46.1[16.7 µM],.,.
CCc1n[nH]c(=S)n1/N=C/c1c(O)ccc2ccccc12,-2.2,-22.8,56.1*,-3.2,-5.0
CC[C@H]1C/C=C\C[C@@H](c2ccccc2)NC(=O)CCC(=O)N1,.,9.5,.,-2.0,.
C[C@H]1CN([C@@H](C)CO)C(=O)c2ccccc2-c2ccccc2CO[C@@H]1CN(C)C(=O)Nc1cccc(C(F)(F)F)c1,-6.6,12.5,58.7*[16.7 µM],1.5,.
CS(=O)(=O)Nc1ccc2c(c1)[C@H]1C[C@H](CC(=O)NCc3ccccc3F)O[C@@H](CO)[C@H]1O2,-10.9,-0.5,.,-8.9,.
C[C@@H]1CN([C@@H](C)CO)C(=O)c2cccc(NS(C)(=O)=O)c2O[C@H]1CN(C)C(=O)Nc1ccc2c(c1)OCO2,1.9,-0.3,-6.8[16.7 µM],.,.
CN1/C(=C\C(=O)Nc2ccc(Cl)cc2)C(C)(C)c2ccccc21,2.6,-9.5,-4.8,-15.5,13.8
CCc1onc(C)c1C(=O)Nc1ccc(N2CCOCC2)cc1,-2.2,41.5*,2.4,-0.3,5.3
Cc1ccccc1OCc1nnc(SCC(=O)Nc2ccc3c(c2)oc2ccccc23)n1C,.,130.7*,-84.9,5.4,-6.9
Cc1ccc(S(=O)(=O)N(C)C[C@@H]2Oc3ccc(NC(=O)Cn4cnnn4)cc3CC(=O)N([C@H](C)CO)C[C@@H]2C)cc1,-21.8,1.2,88.7*[16.7 µM],.,.
SMILES,ERp5 block,INS-1E GSIS act,HIV Env fusion,FN deposit inh,PDI turbidity
O=C(C[C@H]1CC[C@H](NC(=O)C2CCOCC2)[C@H](CO)O1)NCc1ccccc1Cl,2.5,-3.6,11.6[16.7 µM],11.8,.
C[C@@H]1CN([C@@H](C)CO)C(=O)c2cccc(NC(=O)C3CCCCC3)c2O[C@@H]1CN(C)C(=O)Nc1ccc2c(c1)OCO2,-0.3,4.8,.,.,.
COCCCNc1ccc([N+](=O)[O-])cc1C(=O)Nc1cccc(C)n1,7.2,45.5*,-15.3,.,-1.6
C[C@@]12C(=O)Nc3ccc(Br)cc3C(=O)N1[C@H]1c3cc(Br)ccc3OC[C@@H]1[C@@H]2c1ccccc1,-5.0,-3.6,63.1*,-1.9,5.6
COc1cc(C2C(C(C)=O)=C(O)C(=O)N2CCc2c[nH]c3ccccc23)ccc1O (stereo not given),.,.,-32.5,13.6,41.5*
OC(c1ccccc1)(c1ccccc1)C1CCN(CCCOc2ccc3c(c2)CCCC3)CC1,2.0,761.6*,-2.7,1.0,.
Cc1cccc(NC(=O)CSc2ccc(-c3ccc4c(c3)OCO4)nn2)c1C,.,94.1*,.,.,6.0
O=C1[C@H]2[C@@H](c3ccc(Cl)cc3)N3C(=O)N(c4cccc(Cl)c4)C(=O)[C@@]3(Cc3ccccc3)[C@H]2C(=O)N1C1CCCCC1,.,3.7,96.8*,-2.0,-4.5
O=C(OCC12CC3CC(CC(C3)C1)C2)c1ccc(NCc2cc(O)ccc2O)cc1,-11.6,156.8*,-29.5,-24.0,8.7
O=C(O)c1ccc(S(=O)(=O)NCc2ccc3c(c2)OCO3)cc1,2.1,43.1*,2.0,3.5,-19.0
CNC[C@H]1Oc2ncc(-c3ccc(C)cc3)cc2C(=O)N([C@H](C)CO)C[C@H]1C,1.9,7.5,6.1[16.7 µM],7.3,.
C[C@@H]1CN([C@H](C)CO)C(=O)c2cc(NS(=O)(=O)c3ccccc3)ccc2O[C@@H](C)CCCCO[C@@H]1CN(C)C(=O)Cc1ccccc1,-0.7,-36.1,-9.9[16.7 µM],-13.7,.
O=C1[C@H]2[C@@H](c3ccc(F)cc3)N3C(=O)N(c4cccc(F)c4)C(=O)[C@@]3(Cc3ccccc3)[C@H]2C(=O)N1C1CCCCC1,2.4,2.4,95.0*,-3.8,9.4
Nc1c(N(Cc2ccco2)C(=O)c2ccc(Cl)cc2)c(=O)[nH]c(=O)n1Cc1ccccc1,3.0,-32.5,4.1,-7.6,18.7
O=C1CCCC2=C1C(c1ccc(Cl)cc1)C1C(=O)c3ccccc3C1=N2 (stereo not given),.,-61.6,59.5*,1.3,3.7
Cc1ccc(-c2nc3ncccc3o2)cc1NC(=O)c1ccco1,.,.,-37.9,31.8*,10.6
CC(C)NC(=O)Nc1ccc2c(c1)CC(=O)N([C@H](C)CO)C[C@@H](C)[C@H](CN(C)C(=O)Nc1ccc(C(F)(F)F)cc1)O2,-3.4,0.1,.,.,.
CC(C)NC(=O)N(C)C[C@@H]1Oc2c(NC(=O)c3ccc(-c4nccs4)cc3)cccc2C(=O)N([C@@H](C)CO)C[C@H]1C,2.3,13.6,12.7[16.7 µM],.,.
O=C(C[C@H]1C[C@@H]2c3cc(NC(=O)NC4CCCC4)ccc3O[C@@H]2[C@@H](CO)O1)NCc1ccc(Cl)cc1,98.2*,-10.5,.,-7.3,.
O=C(c1cccc(Cl)c1)N1CCC(=O)N(C(COCc2cccc(Cl)c2)Cc2ccccc2)CC1 (stereo not given),4.2,.,59.6*,-1.4,8.8
CCc1ccc(C(=O)COC(=O)C(Cc2ccccc2)NC(=O)C2CCC(C)CC2)cc1 (stereo not given),.,47.7*,-110.1,-0.3,0.3
CC(=O)c1ccc(NC(=O)c2cc(CC(C)C)nc3ccccc23)cc1,1.2,.,57.8*,4.6,-5.1
